# Columns and labels:
# Plasmodium falciparum [1] = assay: Antimalarial activity against chloroquine-sensitive ring-stage Plasmodium falciparum 3D7 assessed as parasite viability after 72 hrs by malstat assay; assay type: functional, organism-based; conditions: 3D7, 72 h
# Method in brief: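 P. falciparum 3D7: synchronized ring stages plated at 1% parasitemia with compounds dissolved in DMSO; 0.5% DMSO as negative control. Cultured in triplicate for 72 h, then viability read by Malstat assay (parasite lactate dehydrogenase activity). Each compound tested twice; IC50 and standard deviation calculated.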
# [2] = Cytotoxicity against mouse J774.1 cells after 24 hrs by AlamarBlue based cytotoxicity assay; assay type: cell-based; conditions: J774.1, 24 h
# Method in brief: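 Compounds dissolved in DMSO and serially diluted. Cells incubated with them at 37 °C, 5% CO2 for 24 h. AlamarBlue solution then added and plates incubated for a further 24 and 48 h.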
# [3] = Selectivity index, ratio of IC50 for mouse J774.1 cells to IC50 for chloroquine-sensitive ring-stage Plasmodium falciparum 3D7; assay type: toxicity; conditions: read-out: Ratio IC50
# Plasmodium falciparum [4] = assay: Inhibition of recombinant Plasmodium falciparum falcipain 2 assessed as hydrolysis of Cbz-Phe-Arg-AMC measured after 5 mins at 20 uM by spectrofluorometric method
# Method in brief: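 Recombinant falcipain-2 with Cbz-Phe-Arg-AMC substrate in 50 mM sodium acetate, pH 5.5, with 5 mM EDTA and 200 mM NaCl. Released AMC read by fluorescence (ex 380 nm, em 460 nm). Single-concentration screen; compounds giving over 35% inhibition went on to kinetic assays. Run twice.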
# [5] = Reversible inhibition of recombinant Plasmodium falciparum falcipain 2 assessed as hydrolysis of Cbz-Phe-Arg-AMC measured after 10 mins by spectrofluorometric method
# Method in brief: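 Substrate added to buffer containing falcipain-2 and a range of inhibitor concentrations. Fluorescence (ex 380, em 460 nm) followed over 10 min, in duplicate. Slopes (ΔF/min) of the progress curves plotted against inhibitor concentration; IC50 obtained by nonlinear regression.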
# Plasmodium falciparum [6] = assay: Antimalarial activity against chloroquine-resistant Plasmodium falciparum Dd2 assessed as parasite viability after 72 hrs by malstat assay; assay type: functional, organism-based; conditions: Dd2, 72 h
# [7] = Selectivity index, ratio of IC50 for mouse J774.1 cells to IC50 for ring-stage Plasmodium falciparum Dd2; assay type: toxicity; conditions: read-out: Ratio IC50
# [8] = Inhibition of beta-hematin formation; assay type: physicochemical
# Method in brief: (§1)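 Heme–pyridine complex absorbance, which obeys Lambert–Beer's law, used to quantify free heme in heme/hemozoin mixtures and so judge inhibition of β-hematin formation. Chloroquine served as positive control and DMSO as negative control.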
# [9] = Inhibition of beta-hematin formation in acetate solution at pH 4.5 measured after 60 mins by pyridine-based spectrophotometric assay; assay type: physicochemical; method in brief: as §1
compound,measurement,setting,value
CC1(C)CCc2c(nc3cc(Cl)ccc3c2NCCCCCCNc2c3c(nc4cc(Cl)ccc24)CC(C)(C)CC3)C1,IC50,Plasmodium falciparum [1],30 nM
same,IC50,[2],1500 nM
same,selectivity ratio,[3],50
CC1(C)CCc2c(nc3ccc([N+](=O)[O-])cc3c2NCCCCCCNc2c3c(nc4ccc([N+](=O)[O-])cc24)CC(C)(C)CC3)C1,IC50,Plasmodium falciparum [1],40 nM
same,IC50,[2],7900 nM
same,selectivity ratio,[3],198
Nc1c2c(nc3ccc([N+](=O)[O-])cc13)CCCC2,IC50,Plasmodium falciparum [1],3230 nM
same,IC50,[2],44600 nM
Clc1ccc2c(NCCCCCCNc3c4c(nc5cc(Cl)ccc35)CCCC4)c3c(nc2c1)CCCC3,IC50,Plasmodium falciparum [1],20 nM
same,IC50,[2],1800 nM
same,selectivity ratio,[3],90
same,inhibition,Plasmodium falciparum [4],36.9%
same,IC50,[5],17300 nM
c1ccc2c(NCCCCCNc3c4c(nc5ccccc35)CCCC4)c3c(nc2c1)CCCC3,IC50,Plasmodium falciparum [1],630 nM
same,IC50,[2],1800 nM
same,IC50,Plasmodium falciparum [6],550 nM
same,selectivity ratio,[3],2.86
same,selectivity ratio,[7],3.27
c1ccc2c(NCCCCCCCNc3c4c(nc5ccccc35)CCCC4)c3c(nc2c1)CCCC3,IC50,Plasmodium falciparum [1],70 nM
same,IC50,[2],1900 nM
same,IC50,Plasmodium falciparum [6],220 nM
same,selectivity ratio,[3],27.1
same,selectivity ratio,[7],8.64
CCN(CC)CCCC(C)Nc1ccnc2cc(Cl)ccc12 (stereo unspecified) [CHLOROQUINE],IC50,[2],18400 nM
same,IC50,[8],3.01 equiv
same,IC50,[9],1.91 equiv
CCCC1CCc2nc3ccccc3c(N)c2C1 (stereo unspecified),IC50,Plasmodium falciparum [1],1520 nM
same,IC50,[2],43000 nM
CCCC1CCc2nc3ccc(Cl)cc3c(N)c2C1 (stereo unspecified),IC50,Plasmodium falciparum [1],210 nM
same,IC50,[2],8400 nM
Cc1ccc2nc3c(c(N)c2c1)CCCC3,IC50,Plasmodium falciparum [1],2040 nM
same,IC50,[2],44300 nM
CCOC1CCc2nc3cc(Cl)ccc3c(NCCCCCCCCCNc3c4c(nc5cc(Cl)ccc35)CCC(OCC)C4)c2C1 (stereo unspecified),IC50,Plasmodium falciparum [1],200 nM
same,IC50,[2],1740 nM
same,IC50,Plasmodium falciparum [6],160 nM
same,selectivity ratio,[3],9
same,inhibition,Plasmodium falciparum [4],25%
Nc1c2c(nc3ccc(Cl)cc13)CCCC2,IC50,Plasmodium falciparum [1],4020 nM
same,IC50,[2],43200 nM
Nc1c2c(nc3ccccc13)CCCC2 [TACRINE],IC50,Plasmodium falciparum [1],12500 nM
same,IC50,[2],> 100000 nM
CC1CCc2c(nc3ccc([N+](=O)[O-])cc3c2NCCCCCCNc2c3c(nc4ccc([N+](=O)[O-])cc24)CC(C)CC3)C1 (stereo unspecified),IC50,Plasmodium falciparum [1],20 nM
same,IC50,[2],25000 nM
same,selectivity ratio,[3],1250
same,inhibition,Plasmodium falciparum [4],56.7%
same,IC50,[5],5200 nM
CC1CCc2nc3cc(Cl)ccc3c(NCCCCCCNc3c4c(nc5cc(Cl)ccc35)CCC(C)C4)c2C1 (stereo unspecified),IC50,Plasmodium falciparum [1],30 nM
same,IC50,[2],7800 nM
same,selectivity ratio,[3],260
c1ccc2c(NCCCCCCCCCCNc3c4c(nc5ccccc35)CCCC4)c3c(nc2c1)CCCC3,IC50,Plasmodium falciparum [1],110 nM
same,IC50,[2],1800 nM
same,IC50,Plasmodium falciparum [6],140 nM
same,selectivity ratio,[3],16.4
same,selectivity ratio,[7],12.9
CC1CCc2c(nc3cc(Cl)ccc3c2NCCCCCCNc2c3c(nc4cc(Cl)ccc24)CC(C)CC3)C1 (stereo unspecified),IC50,Plasmodium falciparum [1],50 nM
same,IC50,[2],1500 nM
same,selectivity ratio,[3],30
CC1(C)CCc2c(nc3ccccc3c2NCCCCCCNc2c3c(nc4ccccc24)CC(C)(C)CC3)C1,IC50,Plasmodium falciparum [1],30 nM
same,IC50,[2],1800 nM
same,selectivity ratio,[3],60
c1ccc2c(NCCCCCCCCNc3c4c(nc5ccccc35)CCCC4)c3c(nc2c1)CCCC3,IC50,Plasmodium falciparum [1],110 nM
same,IC50,[2],1900 nM
same,IC50,Plasmodium falciparum [6],300 nM
same,selectivity ratio,[3],17.3
same,selectivity ratio,[7],6.33
same,inhibition,Plasmodium falciparum [4],34.4%
same,IC50,[5],17100 nM
c1ccc2c(NCCCCCCNc3c4c(nc5ccccc35)CCCC4)c3c(nc2c1)CCCC3,IC50,Plasmodium falciparum [1],100 nM
same,IC50,[2],2970 nM
same,selectivity ratio,[3],29.7
COc1ccc2nc3c(c(NCCCCCCCCCNc4c5c(nc6ccc(OC)cc46)CCCC5)c2c1)CCCC3,IC50,Plasmodium falciparum [1],110 nM
same,IC50,[2],1700 nM
same,IC50,Plasmodium falciparum [6],160 nM
same,selectivity ratio,[3],15
same,inhibition,Plasmodium falciparum [4],62.2%
same,IC50,[5],14900 nM
